Test results reported in ChEMBL document CHEMBL3243989, “Antibacterial N-[omega, omega'-bis(alicyclic and aryl)-sec-alkyl]poly(methylene)triamine and -tetramine hydrochloride salts” (J Med Chem, 1979).
Values after ≈ are worked out from the molar mass of the structure shown. Active and inactive are the calls of the source. The calls are words filed in the database; no cut-off is given here.

What was measured:
Proteus vulgaris = test: Antibacterial activity against Proteus vulgaris MB838 assessed as growth inhibition at 200 ug/mL; assay type: functional, organism-based
Escherichia coli = test: Antibacterial activity against Escherichia coli MB2884 assessed as growth inhibition; assay type: functional
Summary of the method: (§1)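 MIC (µg/mL) by in vitro growth inhibition in an assay system at pH 7.4. Tetracycline was run routinely to check medium, incubation conditions and inoculum virility.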

[1] = system: Corynebacterium pseudodiphtheriticum; test: Antibacterial activity against Corynebacterium pseudodiphtheriticum assessed as growth inhibition at 2 to 8 ug/mL; assay type: functional, organism-based
Pseudomonas aeruginosa [2] = test: Antibacterial activity against Pseudomonas aeruginosa MB2245 assessed as growth inhibition; assay type: functional; summary of the method: as §1
Bacillus subtilis = test: Antibacterial activity against Bacillus subtilis MB964 assessed as growth inhibition; assay type: functional; summary of the method: as §1
Klebsiella aerogenes = test: Antibacterial activity against Klebsiella aerogenes MB1503 assessed as growth inhibition; assay type: functional; summary of the method: as §1
Staphylococcus aureus [3] = test: Antibacterial activity against Staphylococcus aureus MB108 assessed as growth inhibition; assay type: functional; summary of the method: as §1
Pasteurella multocida = test: Antibacterial activity against Pasteurella multocida MB7 assessed as growth inhibition at 2 to 8 ug/mL; assay type: functional, organism-based
Staphylococcus aureus [4] = test: Antibacterial activity against Staphylococcus aureus MB2865 assessed as growth inhibition; assay type: functional; summary of the method: as §1
[5] = system: Bordetella bronchiseptica; test: Antibacterial activity against Bordetella bronchiseptica MB3551 assessed as growth inhibition; assay type: functional; summary of the method: as §1
[6] = system: Bordetella bronchiseptica; test: Antibacterial activity against Bordetella bronchiseptica MB905 assessed as growth inhibition; assay type: functional; summary of the method: as §1
Pseudomonas aeruginosa [7] = test: Antibacterial activity against Pseudomonas aeruginosa MB418 assessed as growth inhibition; assay type: functional; summary of the method: as §1
Salmonella = test: Antibacterial activity against Salmonella schottmuelleri MB2837 assessed as growth inhibition; assay type: functional; summary of the method: as §1
Streptococcus pyogenes = test: Antibacterial activity against Streptococcus pyogenes assessed as growth inhibition at 2 to 8 ug/mL; assay type: functional, organism-based

SMILES: Cl.NCCCNCCCNC(CC1CCCCC1)CC1CCCCC1
- growth inhibition (GI) (Proteus vulgaris): inactive
- MIC (Escherichia coli): 40 µg/mL
- growth inhibition (GI) [1]: inactive
- MIC (Pseudomonas aeruginosa [2]): 40 µg/mL
- MIC (Bacillus subtilis): 10 µg/mL
- MIC (Klebsiella aerogenes): 8 µg/mL
- MIC (Staphylococcus aureus [3]): 30 µg/mL
- growth inhibition (GI) (Pasteurella multocida): Active
- MIC (Staphylococcus aureus [4]): 40 µg/mL
- MIC [5]: 6 µg/mL
- MIC [6]: 4 µg/mL
- MIC (Pseudomonas aeruginosa [7]): 60 µg/mL
- MIC (Salmonella): 4 µg/mL
- growth inhibition (GI) (Streptococcus pyogenes): Active

SMILES: Cl.NCCCNCC(O)CNC(CCC1CCCCC1)CCC1CCCCC1 (stereo unspecified)
- MIC (Escherichia coli): 8 µg/mL
- MIC (Pseudomonas aeruginosa [2]): 8 µg/mL
- MIC (Bacillus subtilis): 4 µg/mL
- MIC (Klebsiella aerogenes): 6 µg/mL
- MIC (Staphylococcus aureus [3]): 8 µg/mL
- MIC (Staphylococcus aureus [4]): 15 µg/mL
- MIC [5]: 4 µg/mL
- MIC [6]: 4 µg/mL
- MIC (Pseudomonas aeruginosa [7]): 20 µg/mL
- MIC (Salmonella): 4 µg/mL

SMILES: Cl.NCCCNCCCNC(CCCC1CCCCC1)CCCC1CCCCC1
- growth inhibition (GI) (Proteus vulgaris): inactive
- MIC (Escherichia coli): 8 µg/mL
- growth inhibition (GI) [1]: inactive
- MIC (Pseudomonas aeruginosa [2]): 8 µg/mL
- MIC (Bacillus subtilis): 4 µg/mL
- MIC (Klebsiella aerogenes): 4 µg/mL
- MIC (Staphylococcus aureus [3]): 4 µg/mL
- growth inhibition (GI) (Pasteurella multocida): Active
- MIC (Staphylococcus aureus [4]): 8 µg/mL
- MIC [5]: 4 µg/mL
- MIC [6]: 4 µg/mL
- MIC (Pseudomonas aeruginosa [7]): 8 µg/mL
- MIC (Salmonella): 4 µg/mL
- growth inhibition (GI) (Streptococcus pyogenes): Active

SMILES: Cc1ccc(C(C)(C)C)cc1CCCC(CCCc1cc(C(C)(C)C)ccc1C)NCCCNCCCNCCCN.Cl
- growth inhibition (GI) (Proteus vulgaris): inactive
- MIC (Escherichia coli): 100 µg/mL
- growth inhibition (GI) [1]: inactive
- MIC (Pseudomonas aeruginosa [2]): 50 µg/mL
- MIC (Bacillus subtilis): 6 µg/mL
- MIC (Klebsiella aerogenes): 200 µg/mL
- MIC (Staphylococcus aureus [3]): 20 µg/mL
- growth inhibition (GI) (Pasteurella multocida): Active
- MIC (Staphylococcus aureus [4]): 8 µg/mL
- MIC [5]: 8 µg/mL
- MIC [6]: 8 µg/mL
- MIC (Pseudomonas aeruginosa [7]): 40 µg/mL
- MIC (Salmonella): 8 µg/mL
- growth inhibition (GI) (Streptococcus pyogenes): Active

SMILES: CC1(C)C2CCC(C2)C1CCC(CCC1C2CCC(C2)C1(C)C)NCCNCCN.Cl (stereo unspecified)
- growth inhibition (GI) (Proteus vulgaris): inactive
- MIC (Escherichia coli): 4 µg/mL
- growth inhibition (GI) [1]: inactive
- MIC (Pseudomonas aeruginosa [2]): > 200 µg/mL
- MIC (Bacillus subtilis): 6 µg/mL
- MIC (Klebsiella aerogenes): 10 µg/mL
- MIC (Staphylococcus aureus [3]): 6 µg/mL
- growth inhibition (GI) (Pasteurella multocida): Active
- MIC (Staphylococcus aureus [4]): 6 µg/mL
- MIC [5]: 4 µg/mL
- MIC [6]: 4 µg/mL
- MIC (Pseudomonas aeruginosa [7]): 200 µg/mL
- MIC (Salmonella): 50 µg/mL
- growth inhibition (GI) (Streptococcus pyogenes): Active

SMILES: CC1(C)C2CCC(C2)C1CCC(CCC1C2CCC(C2)C1(C)C)NCCCNCCNCCCN.Cl (stereo unspecified)
- growth inhibition (GI) (Proteus vulgaris): inactive
- MIC (Escherichia coli): 30 µg/mL
- growth inhibition (GI) [1]: inactive
- MIC (Pseudomonas aeruginosa [2]): 15 µg/mL
- MIC (Bacillus subtilis): 4 µg/mL
- MIC (Klebsiella aerogenes): 15 µg/mL
- MIC (Staphylococcus aureus [3]): 4 µg/mL
- growth inhibition (GI) (Pasteurella multocida): Active
- MIC (Staphylococcus aureus [4]): 8 µg/mL
- MIC [5]: 4 µg/mL
- MIC [6]: 4 µg/mL
- MIC (Pseudomonas aeruginosa [7]): 30 µg/mL
- MIC (Salmonella): 4 µg/mL
- growth inhibition (GI) (Streptococcus pyogenes): Active

SMILES: Cl.NCCCNCCCNC(CCCC1CC=CCC1)CCCC1CC=CCC1 (stereo unspecified)
- growth inhibition (GI) (Proteus vulgaris): inactive
- MIC (Escherichia coli): 10 µg/mL
- growth inhibition (GI) [1]: inactive
- MIC (Pseudomonas aeruginosa [2]): 15 µg/mL
- MIC (Bacillus subtilis): 4 µg/mL
- MIC (Klebsiella aerogenes): 6 µg/mL
- MIC (Staphylococcus aureus [3]): 6 µg/mL
- growth inhibition (GI) (Pasteurella multocida): Active
- MIC (Staphylococcus aureus [4]): 10 µg/mL
- MIC [5]: 4 µg/mL
- MIC [6]: 2 µg/mL
- MIC (Pseudomonas aeruginosa [7]): 20 µg/mL
- MIC (Salmonella): 4 µg/mL
- growth inhibition (GI) (Streptococcus pyogenes): Active

SMILES: CC(C)(C)c1ccc(CCC(CCc2ccc(C(C)(C)C)cc2)NCCCNCCCN)cc1.Cl
- growth inhibition (GI) (Proteus vulgaris): inactive
- MIC (Escherichia coli): 6 µg/mL
- growth inhibition (GI) [1]: inactive
- MIC (Pseudomonas aeruginosa [2]): 15 µg/mL
- MIC (Bacillus subtilis): 2 µg/mL
- MIC (Klebsiella aerogenes): 15 µg/mL
- MIC (Staphylococcus aureus [3]): 6 µg/mL
- growth inhibition (GI) (Pasteurella multocida): Active
- MIC (Staphylococcus aureus [4]): 15 µg/mL
- MIC [5]: 4 µg/mL
- MIC [6]: 4 µg/mL
- MIC (Pseudomonas aeruginosa [7]): 8 µg/mL
- MIC (Salmonella): 4 µg/mL
- growth inhibition (GI) (Streptococcus pyogenes): Active

SMILES: CC(C)(C)c1ccc(CCCC(CCCc2ccc(C(C)(C)C)cc2)NCCNCCNCCN)cc1.Cl
- growth inhibition (GI) (Proteus vulgaris): inactive
- MIC (Escherichia coli): 60 µg/mL
- growth inhibition (GI) [1]: inactive
- MIC (Pseudomonas aeruginosa [2]): 100 µg/mL
- MIC (Bacillus subtilis): 15 µg/mL
- MIC (Klebsiella aerogenes): 50 µg/mL
- MIC (Staphylococcus aureus [3]): 20 µg/mL
- growth inhibition (GI) (Pasteurella multocida): Active
- MIC (Staphylococcus aureus [4]): 30 µg/mL
- MIC [5]: 60 µg/mL
- MIC [6]: 8 µg/mL
- MIC (Pseudomonas aeruginosa [7]): 100 µg/mL
- MIC (Salmonella): 8 µg/mL
- growth inhibition (GI) (Streptococcus pyogenes): Active

SMILES: CC(C)c1ccc(CCC(CCc2ccc(C(C)C)cc2)NCCCNCCCN)cc1.Cl
- growth inhibition (GI) (Proteus vulgaris): inactive
- MIC (Escherichia coli): 8 µg/mL
- growth inhibition (GI) [1]: inactive
- MIC (Pseudomonas aeruginosa [2]): 10 µg/mL
- MIC (Bacillus subtilis): 4 µg/mL
- MIC (Staphylococcus aureus [3]): 8 µg/mL
- growth inhibition (GI) (Pasteurella multocida): Active
- MIC (Staphylococcus aureus [4]): 8 µg/mL
- MIC [5]: 4 µg/mL
- MIC [6]: 4 µg/mL
- MIC (Pseudomonas aeruginosa [7]): 10 µg/mL
- MIC (Salmonella): 4 µg/mL
- growth inhibition (GI) (Streptococcus pyogenes): Active

SMILES: CN(C)[C@@H]1C(O)=C(C(N)=O)C(=O)[C@@]2(O)C(O)=C3C(=O)c4c(O)cccc4[C@@](C)(O)[C@H]3C[C@@H]12 [TETRACYCLINE]
- growth inhibition (GI) (Proteus vulgaris): inactive
- MIC (Escherichia coli): 30 µg/mL (≈ 67.5 µM)
- growth inhibition (GI) [1]: inactive
- MIC (Pseudomonas aeruginosa [2]): 30 µg/mL (≈ 67.5 µM)
- MIC (Bacillus subtilis): 2 µg/mL (≈ 4.5 µM)
- MIC (Klebsiella aerogenes): 2 µg/mL (≈ 4.5 µM)
- MIC (Staphylococcus aureus [3]): 2 µg/mL (≈ 4.5 µM)
- growth inhibition (GI) (Pasteurella multocida): Active
- MIC (Staphylococcus aureus [4]): 2 µg/mL (≈ 4.5 µM)
- MIC [5]: 2 µg/mL (≈ 4.5 µM)
- MIC [6]: 2 µg/mL (≈ 4.5 µM)
- MIC (Pseudomonas aeruginosa [7]): 20 µg/mL (≈ 45 µM)
- MIC (Salmonella): 2 µg/mL (≈ 4.5 µM)
- growth inhibition (GI) (Streptococcus pyogenes): Active

SMILES: CC1(C)C2CCC(C2)C1CCC(CCC1C2CCC(C2)C1(C)C)NCCCN(CCCN)CCCN.Cl (stereo unspecified)
- growth inhibition (GI) (Proteus vulgaris): inactive
- MIC (Escherichia coli): 50 µg/mL
- growth inhibition (GI) [1]: inactive
- MIC (Pseudomonas aeruginosa [2]): 30 µg/mL
- MIC (Bacillus subtilis): 4 µg/mL
- MIC (Klebsiella aerogenes): 30 µg/mL
- MIC (Staphylococcus aureus [3]): 6 µg/mL
- growth inhibition (GI) (Pasteurella multocida): Active
- MIC (Staphylococcus aureus [4]): 4 µg/mL
- MIC [5]: 2 µg/mL
- MIC [6]: 4 µg/mL
- MIC (Pseudomonas aeruginosa [7]): 50 µg/mL
- MIC (Salmonella): 4 µg/mL
- growth inhibition (GI) (Streptococcus pyogenes): Active

SMILES: CC(C)C1CCC(CCC(CCC2CCC(C(C)C)CC2)NCCCNCCCN)CC1.Cl (stereo unspecified)
- growth inhibition (GI) (Proteus vulgaris): inactive
- MIC (Escherichia coli): 50 µg/mL
- growth inhibition (GI) [1]: inactive
- MIC (Pseudomonas aeruginosa [2]): 60 µg/mL
- MIC (Bacillus subtilis): 6 µg/mL
- MIC (Klebsiella aerogenes): 50 µg/mL
- MIC (Staphylococcus aureus [3]): 20 µg/mL
- growth inhibition (GI) (Pasteurella multocida): Active
- MIC (Staphylococcus aureus [4]): 40 µg/mL
- MIC [5]: 10 µg/mL
- MIC [6]: 10 µg/mL
- MIC (Pseudomonas aeruginosa [7]): 60 µg/mL
- MIC (Salmonella): 20 µg/mL
- growth inhibition (GI) (Streptococcus pyogenes): Active

SMILES: Cc1ccc(C(C)(C)C)cc1CCCC(CCCc1cc(C(C)(C)C)ccc1C)NCCNCCNCCN.Cl
- growth inhibition (GI) (Proteus vulgaris): inactive
- MIC (Escherichia coli): 60 µg/mL
- growth inhibition (GI) [1]: inactive
- MIC (Pseudomonas aeruginosa [2]): 80 µg/mL
- MIC (Bacillus subtilis): 4 µg/mL
- MIC (Klebsiella aerogenes): 10 µg/mL
- MIC (Staphylococcus aureus [3]): 15 µg/mL
- growth inhibition (GI) (Pasteurella multocida): Active
- MIC (Staphylococcus aureus [4]): 60 µg/mL
- MIC [5]: 10 µg/mL
- MIC [6]: 15 µg/mL
- MIC (Pseudomonas aeruginosa [7]): 50 µg/mL
- MIC (Salmonella): 10 µg/mL
- growth inhibition (GI) (Streptococcus pyogenes): Active
